A short description of this series: Toxicity liver stage against HepG2, at 10uM. It is filed as cell-based. Details: test concentration 10 uM, cell line HepG2-A16-CD81EGFP. The conditions noted are these: human, HepG2-A16-CD81EGFP cells; read-out: INHIBITION
Put shortly: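 Uninfected HepG2-A16-CD81EGFP cells, 3 × 10^3 per well, 1536-well, plated on prespotted compound at 10 μM final, parasite-free screening media added to match infected plates; puromycin 10 μM positive, DMSO 0.5% negative; run in parallel with 48 h PbLuc assay at 37 °C, 5% CO2; viability by CellTiter-Glo luminescence, normalized to controls.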
With `CC(C)n1nc(CNc2ncccn2)c2c1CN(C1CCOCC1)CC2`, the cytotoxicity at 10 µM is -129%. Turning to `O=C1NCCN(Cc2ccoc2)C1CC(=O)N1CCc2sccc2C1` (stereo not given), the cytotoxicity at 10 µM was -3.45%. For the compound `COc1cc(C2CC(=O)Nc3c2cnn3C)ccc1O` (stereo not given), the cytotoxicity at 10 µM is 45.5%. As to `CCN(Cc1c(C)nn(CC)c1C)S(=O)(=O)c1cnn(C)c1C`, the cytotoxicity at 10 µM came out at 9.65%. For `Cc1ccc(CN2CCCC3(CCN(Cc4ccoc4)CC3)C2)cc1`, the cytotoxicity at 10 µM was -91%. On to `Cc1ccc(OCC(=O)NS(=O)(=O)Cc2ccccc2)cc1`, for which the cytotoxicity at 10 µM turned out to be 2.07%. With `CCOCC1CCN(C(=O)Nc2ccc3c(c2)CCCN3C)C1` (stereo not given), the cytotoxicity at 10 µM is 10.1%. In the case of `CC(=O)N1CCN(C(=O)CNc2ccc3sccc3c2)CC1` it was 0.335%; in that of `Cc1ccc(N2CCCN(C(=O)c3cn(C)c4ccccc34)CC2)nn1`, -9.53%. Take `c1cc(-c2noc([C@@H]3CCCN3CC3CC3)n2)cc(N2CCCC2)n1`: the cytotoxicity at 10 µM came to 4.12%. For the compound `CNc1nccc(-c2cn(C)nc2C)n1`, the cytotoxicity at 10 µM was -6.59%. `CN1CCN(Cc2cnc3n2CCN(C(=O)c2ccnnc2)C3)CC1`: the cytotoxicity at 10 µM is -81.1%.

For `CSC(C)C(=O)Nc1ccnn1-c1ccccc1C` (stereo not given), the cytotoxicity at 10 µM is -12.5%. In the case of `Cc1ccc(C(=O)NC2CCN(Cc3noc(CC(C)C)n3)CC2)s1` it was -15.2%; in that of `CCc1ncc2c(n1)CN(CC1CCCCO1)CC2` (stereo not given), -21.1%.

Take `CC(C)(CNC(=O)C1(c2cccc(Br)c2)CCOCC1)C(=O)O`: the cytotoxicity at 10 µM stood at 2.9%. For `Cc1ccsc1C(=O)NCCCn1nc2ccccn2c1=O`, the cytotoxicity at 10 µM is -1.1%. In the case of `CC(C)c1nsc(N2CCOCC2)n1` it was -11%. Take `O=C(C[C@@H]1COC[C@H]2CN(Cc3cccnc3)C[C@@H]12)NCC1CC1`: the cytotoxicity at 10 µM was determined as 0.752%. `Cc1cccc(C(=O)N2CCC3(CC2)CC(c2ccccc2)C(=O)N3)c1` (stereo not given): the cytotoxicity at 10 µM was 17.8%. As for `O=C(NCCC1COc2ccccc2O1)c1ccc(N2CC(O)C2)nc1` (stereo not given), the cytotoxicity at 10 µM is 72.1%. As for `CC(CC(=O)NCCNS(C)(=O)=O)C1CCCCC1` (stereo not given), the cytotoxicity at 10 µM was 6.43%. The figure for `OCc1cc2ccccc2nc1NCC1(O)CCC1` is -46.9%; for `CS(=O)(=O)N1CCc2nc(NC(=O)Nc3c(F)cccc3F)sc2C1` it is -10.4%. `CCOc1c(F)cccc1C(=O)N(C)CCc1ccccn1`: the cytotoxicity at 10 µM was found to be 18.6%. On to `CC[C@H](Nc1nc(C(C)C)nc2c1cnn2C)c1ccccc1`, for which the cytotoxicity at 10 µM was -47.5%.

For the compound `Cc1noc(C)c1CN1CCN(Cc2ccncc2)c2ncccc2C1`, the cytotoxicity at 10 µM was 5.51%.

On to `COc1c(C)cnc(CN(C)C(=O)c2cccc(NC(N)=O)c2)c1C`, for which the cytotoxicity at 10 µM is -8.94%.

For `CN1CC(c2cc(O)nc(NCc3cccc(F)c3)n2)CC1=O` (stereo not given), the cytotoxicity at 10 µM was 1.96%. With `CN(C)CC(=O)N1Cc2ncn(C)c2C(COCC2CCOCC2)C1` (stereo not given), the cytotoxicity at 10 µM was -71%.

For the compound `COCCO[C@H]1CCN(C(=O)c2cc(C)on2)[C@H]1Cc1ccccc1`, the cytotoxicity at 10 µM is 8.22%. As for `O=C(NCCN1CCOCC1)N1CCN(c2ccccc2)CC1`, the cytotoxicity at 10 µM is 8.84%. With `N#Cc1cccc(S(=O)(=O)N2CCCCC2C(N)=O)c1` (stereo not given), the cytotoxicity at 10 µM was determined as 0.645%. On to `O=C1[C@H]2CN(c3ncccn3)C[C@H]2CN1Cc1ccncc1`, for which the cytotoxicity at 10 µM is -12.1%. As for `Cc1ccc2[nH]c(CN(C)c3cc(CN)nc(C)n3)nc2c1`, the cytotoxicity at 10 µM came out at 1.69%. In the case of `CN(C)CCOCc1nnc2n1CCN(Cc1ccco1)C2` it was 7.55%. `Cc1ccc2ncnc(N3CCOCC3c3c(C)nn(C)c3C)c2c1` (stereo not given): the cytotoxicity at 10 µM is 12.2%. On to `CCOc1ncccc1CNc1nnc(C)c(C)c1C#N`, for which the cytotoxicity at 10 µM was -12.1%. `COc1ccc(-n2cc(CNC(=O)c3cscn3)nn2)cc1`: the cytotoxicity at 10 µM was -2.33%. Consider `CCc1c(C)nc(C)nc1N1C[C@@H](CN(CC)CCO)[C@@H](CO)C1`, for which the cytotoxicity at 10 µM came out at 1.5%.

The values are drawn from ChEMBL document CHEMBL4513216, “Probing the Open Global Health Chemical Diversity Library for Multistage-Active Starting Points for Next-Generation Antimalarials” (ACS Infect Dis, 2020).
